Calls of active or inactive are those of the source. No cut-off for these calls is given here.
Columns and labels:
Carbonic anhydrase 1 [1] = biological target: T1, Carbonic anhydrase 1 (Homo sapiens, UniProt P00915); assay: Competitive inhibition of cytosolic carbonic anhydrase 1 esterase activity isolated from human erythrocytes in presence of 4-nitrophenylacetate
In short: (§1)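 Esterase activity followed at 348 nm as 4-nitrophenylacetate (3 mM stock) converts to 4-nitrophenylate, 3 min at 25 °C, in 0.05 M Tris–SO4 pH 7.4. Blank without enzyme; uninhibited control = 100%. Several inhibitor concentrations, each in triplicate; KI from activity-versus-[inhibitor] plots via Cheng–Prusoff.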
Target sequence in this assay (P00915 2-261 limits assumed): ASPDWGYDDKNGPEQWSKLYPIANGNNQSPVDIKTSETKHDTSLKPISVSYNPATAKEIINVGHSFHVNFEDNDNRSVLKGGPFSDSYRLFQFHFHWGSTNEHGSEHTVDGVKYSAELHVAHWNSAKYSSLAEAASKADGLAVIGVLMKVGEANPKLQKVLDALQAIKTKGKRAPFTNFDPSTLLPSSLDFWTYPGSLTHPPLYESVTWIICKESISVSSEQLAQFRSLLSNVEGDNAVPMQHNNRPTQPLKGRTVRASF

Carbonic anhydrase 2 = Carbonic anhydrase 2 (Homo sapiens, UniProt P00918); assay: Inhibition of cytosolic carbonic anhydrase 2 esterase activity isolated from human erythrocytes using 4-nitrophenylacetate as substrate measured over 3 mins by spectrophotometric analysis
Carbonic anhydrase 1 [2] = biological target: T1, Carbonic anhydrase 1; assay: Inhibition of cytosolic carbonic anhydrase 1 esterase activity isolated from human erythrocytes using 4-nitrophenylacetate as substrate measured over 3 mins by spectrophotometric analysis; in short: as §1
Target sequence in this assay (P00915 whole entry): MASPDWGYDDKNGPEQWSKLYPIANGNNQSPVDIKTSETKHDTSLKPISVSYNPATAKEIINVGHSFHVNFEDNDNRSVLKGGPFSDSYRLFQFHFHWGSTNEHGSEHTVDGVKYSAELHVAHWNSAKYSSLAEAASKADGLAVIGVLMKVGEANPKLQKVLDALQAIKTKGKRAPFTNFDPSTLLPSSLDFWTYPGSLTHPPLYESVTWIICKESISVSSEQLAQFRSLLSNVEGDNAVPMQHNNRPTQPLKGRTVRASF

Compound	inhibition (Carbonic anhydrase 1 [1])	Ki (Carbonic anhydrase 2) [µM]	Ki (Carbonic anhydrase 1 [2]) [µM]
Cc1ccc(S(=O)(=O)NCC(=O)OCc2ccccc2)cc1	Active	–	29.6
COC(=O)CNS(=O)(=O)c1ccc(C)cc1	Active	56.4	106
Cc1ccc(S(=O)(=O)NCC(=O)N2CCCCC2)cc1	–	19.3	–
Cc1ccc(S(=O)(=O)N[C@@H](Cc2ccccc2)C(=O)N2CCCCC2)cc1	Active	–	100

More lines, now with the values ahead:

inhibition (Carbonic anhydrase 1 [1])	Ki (Carbonic anhydrase 2) [µM]	Ki (Carbonic anhydrase 1 [2]) [µM]	Compound
Active	104	315	Cc1ccc(S(=O)(=O)N[C@@H](Cc2ccccc2)C(=O)O)cc1
Active	144	120	Cc1ccc(S(=O)(=O)NCC(=O)O)cc1
Active	–	63.7	COC(=O)[C@H](Cc1ccccc1)NS(=O)(=O)c1ccc(C)cc1
Active	–	14.7	Cc1ccc(S(=O)(=O)N[C@@H](Cc2ccccc2)C(=O)OCc2ccccc2)cc1
